Data published in ChEMBL document CHEMBL1155099, “Natural products in parallel synthesis: triazole libraries of nonactic acid” (2008).
The source made the active and inactive calls.

Columns and labels:
Type in all cases: functional, organism-based
[1] = system: Bacillus subtilis; experiment: Antibacterial activity against Bacillus subtilis at 1 mM by almar blue dye reduction assay
Method in brief: (§1)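 Single-point primary screen at 1 mM using Alamar Blue dye reduction as the growth read-out.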

[2] = system: Bacillus cereus; experiment: Antibacterial activity against Bacillus cereus at 1 mM by almar blue dye reduction assay; method in brief: as §1
[3] = system: Saccharomyces cerevisiae; experiment: Antifungal activity against Saccharomyces cerevisiae at 1 mM by almar blue dye reduction assay; method in brief: as §1
[4] = system: Staphylococcus aureus; experiment: Antibacterial activity against Staphylococcus aureus at 1 mM by almar blue dye reduction assay; method in brief: as §1
[5] = system: Cryptococcus neoformans; experiment: Antifungal activity against Cryptococcus neoformans at 1 mM by almar blue dye reduction assay; method in brief: as §1
[6] = system: Candida albicans; experiment: Antifungal activity against Candida albicans at 1 mM by almar blue dye reduction assay; method in brief: as §1
[7] = system: Pseudomonas aeruginosa; experiment: Antibacterial activity against Pseudomonas aeruginosa at 1 mM by almar blue dye reduction assay; method in brief: as §1
[8] = system: Bacillus anthracis; experiment: Antibacterial activity against Bacillus anthracis at 1mM by almar blue dye reduction assay
[9] = system: Escherichia coli; experiment: Antibacterial activity against Escherichia coli at 1 mM by almar blue dye reduction assay; method in brief: as §1

Measured: Activity

C[C@H](C[C@@H]1CC[C@H]([C@@H](C)C(=O)N2CCCC2)O1)n1cc(C#CC2=CCCCC2)nn1
inactive: all assays above

C[C@H](C[C@@H]1CC[C@H]([C@@H](C)C(=O)N2CCN(CC3CCCO3)CC2)O1)n1cc(C#CCOc2ccc(C(F)(F)F)cc2)nn1 (stereo partly drawn)
inactive: all assays above

CCN(CC)C(=O)[C@H](C)[C@H]1CC[C@@H](C[C@@H](C)n2cc(C#CCC(C)C)nn2)O1
inactive: all assays above

CCN(CC)C(=O)[C@H](C)[C@H]1CC[C@@H](C[C@@H](C)n2cc(C#Cc3ccccc3)nn2)O1
inactive: all assays above

C[C@H](C[C@@H]1CC[C@H]([C@@H](C)C(=O)N2CCCC2)O1)n1cc(C#Cc2ccccc2[N+](=O)[O-])nn1
inactive: all assays above

CCCNC(=O)NCC#Cc1cn([C@H](C)CC2CCC([C@@H](C)C(=O)N(CC)CC)O2)nn1 (single isomer, unassigned)
inactive: all assays above

COCCNCC#Cc1cn([C@H](C)C[C@@H]2CC[C@H]([C@@H](C)C(=O)N3CCCC3)O2)nn1
inactive: all assays above

COc1ccc(C#Cc2cn([C@H](C)C[C@@H]3CC[C@H]([C@@H](C)C(=O)N4CCN(CC5CCCO5)CC4)O3)nn2)cc1 (stereo partly drawn)
inactive: all assays above

CC(C)CC#Cc1cn([C@H](C)C[C@@H]2CC[C@H]([C@@H](C)C(=O)N3CCN(CC4CCCO4)CC3)O2)nn1 (stereo partly drawn)
inactive: all assays above

C[C@H](CC1CCC([C@@H](C)C(=O)N2CCCC2)O1)n1cc(C#CCOC(=O)OCc2ccccc2)nn1 (single isomer, unassigned)
inactive: all assays above

CC(C)CC#Cc1cn([C@H](C)C[C@@H]2CC[C@H]([C@@H](C)C(=O)NC(C)C)O2)nn1
inactive: all assays above

CC(C)NC(=O)[C@H](C)C1CCC(C[C@@H](C)n2cc(C#CCNC(=O)OCc3ccccc3)nn2)O1 (single isomer, unassigned)
inactive: all assays above

CCN(CC)C(=O)[C@H](C)C1CCC(C[C@@H](C)n2cc(C#CCOC(=O)Nc3cccc(C)c3)nn2)O1 (single isomer, unassigned)
inactive: all assays above

CCN(CC)C(=O)[C@H](C)[C@H]1CC[C@@H](C[C@@H](C)n2cc(C#CCN3CCOCC3)nn2)O1
inactive: all assays above

CC(C)NC(=O)[C@H](C)[C@H]1CC[C@@H](C[C@@H](C)n2cc(C#Cc3ccc(-c4ccccc4)cc3)nn2)O1
inactive: all assays above

Cc1cccc(NC(=O)NCC#Cc2cn([C@H](C)CC3CCC([C@@H](C)C(=O)N4CCN(CC5CCCO5)CC4)O3)nn2)c1 (single isomer, unassigned)
inactive: all assays above

COCC#Cc1cn([C@H](C)C[C@@H]2CC[C@H]([C@@H](C)C(=O)N3CCCC3)O2)nn1
inactive: all assays above
